Data from ChEMBL document CHEMBL4196123, “Discovery of an Orally Bioavailable Dual PI3K/mTOR Inhibitor Based on Sulfonyl-Substituted Morpholinopyrimidines” (ACS Med Chem Lett, 2018).
The source made the active and inactive calls. No cut-off for these calls is given here.

Experiments:
[1] = target: PI3-kinase p110-alpha/p85-alpha (Homo sapiens, UniProt P42336, E542K); assay: Inhibition of recombinant human His-tagged p85alpha/p110alpha E542K mutant expressed in insect cells
Mus musculus = assay: Toxicity in Balb/c nu/nu mouse xenografted with human HT-29 cells harboring PIK3CA P449T mutant assessed as survival at 7.5 mg/kg, po administered daily via gavage for 27 days measured post last dose; type: organism-based; conditions: in vivo, 648 h
Procedure, shortened: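 Balb/c nu/nu mice carrying HT-29 xenografts (PIK3CA P449T), dosed by daily oral gavage for 27 days starting when mean tumor size was about 240 mm³, alongside a vehicle group. Survival was recorded after the 27-day treatment. Body weight change was measured over time. n = 6 per group, mean ± SEM, Dunnett's multiple comparison test.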

[2] = Oral bioavailability in CD1 mouse at 10 mg/kg administered via gavage by LC-MS/MS analysis; type: ADME, organism-based; conditions: in vivo
[3] = target: Phosphatidylinositol 4,5-bisphosphate 3-kinase catalytic subunit alpha isoform (Homo sapiens, UniProt P42336, H1047R); assay: Inhibition of p110alpha H1047R mutant (unknown origin)
[4] = target: Serine/threonine-protein kinase ATR (Homo sapiens) (UniProt Q13535); assay: Inhibition of ATR in human HT-29 cells assessed as reduction in camptothecin-induced Chk1 phosphorylation at Ser345 residue at 10 uM pretreated for 1 hr followed by camptothecin addition; type: cell-based
Procedure, shortened: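 HT-29 cells were pretreated with compound for 1 h, then exposed to camptothecin to induce DNA damage. ATR activity was read as phosphorylation of its substrate Chk1, with total Chk1 and β-actin as internal controls. […] served as reference inhibitor.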

[5] = Inhibition of PI3K in human PC3 cells assessed as reduction in AKT phosphorylation at Ser473 measured after 2 hrs by fluorescence assay; type: cell-based; conditions: PC-3, 2 h
MCF7 = assay: Antiproliferative activity against human MCF7 cells harboring PIK3CA E545K mutant after 72 hrs by MTT assay; type: functional, cell-based; conditions: MCF7, 72 h
[6] = Apparent permeability across basolateral to apical side in human Caco2 cells measured after 90 mins by LC-MS/MS analysis; type: ADME, cell-based; conditions: Caco-2

Phosphatidylinositol 4,5-bisphosphate 3-kinase catalytic subunit alpha isoform, sequence (P42336 whole entry H1047R, canonical isoform): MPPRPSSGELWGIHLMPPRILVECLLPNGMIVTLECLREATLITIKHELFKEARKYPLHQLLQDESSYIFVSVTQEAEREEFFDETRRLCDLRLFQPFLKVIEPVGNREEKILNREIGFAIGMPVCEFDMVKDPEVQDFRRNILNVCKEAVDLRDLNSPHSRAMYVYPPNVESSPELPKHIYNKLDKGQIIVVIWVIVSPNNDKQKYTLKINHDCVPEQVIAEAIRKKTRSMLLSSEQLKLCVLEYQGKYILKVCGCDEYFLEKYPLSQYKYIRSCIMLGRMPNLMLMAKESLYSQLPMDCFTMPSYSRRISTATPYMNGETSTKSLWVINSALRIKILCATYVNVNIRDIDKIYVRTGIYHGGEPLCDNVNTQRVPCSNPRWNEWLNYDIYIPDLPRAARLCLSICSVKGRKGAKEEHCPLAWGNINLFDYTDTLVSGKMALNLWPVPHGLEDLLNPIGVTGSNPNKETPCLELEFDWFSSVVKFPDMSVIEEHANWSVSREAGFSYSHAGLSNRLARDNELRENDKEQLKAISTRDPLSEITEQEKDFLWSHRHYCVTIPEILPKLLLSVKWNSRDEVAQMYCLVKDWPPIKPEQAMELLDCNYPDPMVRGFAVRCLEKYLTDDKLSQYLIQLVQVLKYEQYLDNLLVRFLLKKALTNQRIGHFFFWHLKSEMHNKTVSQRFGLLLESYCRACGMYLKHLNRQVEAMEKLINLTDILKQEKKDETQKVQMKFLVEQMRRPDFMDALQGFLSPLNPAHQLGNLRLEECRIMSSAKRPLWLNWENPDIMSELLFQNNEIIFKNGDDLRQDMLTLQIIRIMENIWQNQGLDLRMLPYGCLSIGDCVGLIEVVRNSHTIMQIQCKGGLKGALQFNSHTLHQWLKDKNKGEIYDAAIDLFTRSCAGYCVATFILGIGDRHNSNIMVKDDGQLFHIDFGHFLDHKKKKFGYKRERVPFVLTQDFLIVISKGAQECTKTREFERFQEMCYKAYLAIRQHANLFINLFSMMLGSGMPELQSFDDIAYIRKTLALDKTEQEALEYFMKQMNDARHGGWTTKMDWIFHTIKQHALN
PI3-kinase p110-alpha/p85-alpha, sequence (P42336 whole entry E542K, looked up): as the sequence (P42336 whole entry H1047R, canonical isoform) above, with E542K, R1047H counted along it
Serine/threonine-protein kinase ATR (Homo sapiens), sequence (Q13535 whole entry, looked up): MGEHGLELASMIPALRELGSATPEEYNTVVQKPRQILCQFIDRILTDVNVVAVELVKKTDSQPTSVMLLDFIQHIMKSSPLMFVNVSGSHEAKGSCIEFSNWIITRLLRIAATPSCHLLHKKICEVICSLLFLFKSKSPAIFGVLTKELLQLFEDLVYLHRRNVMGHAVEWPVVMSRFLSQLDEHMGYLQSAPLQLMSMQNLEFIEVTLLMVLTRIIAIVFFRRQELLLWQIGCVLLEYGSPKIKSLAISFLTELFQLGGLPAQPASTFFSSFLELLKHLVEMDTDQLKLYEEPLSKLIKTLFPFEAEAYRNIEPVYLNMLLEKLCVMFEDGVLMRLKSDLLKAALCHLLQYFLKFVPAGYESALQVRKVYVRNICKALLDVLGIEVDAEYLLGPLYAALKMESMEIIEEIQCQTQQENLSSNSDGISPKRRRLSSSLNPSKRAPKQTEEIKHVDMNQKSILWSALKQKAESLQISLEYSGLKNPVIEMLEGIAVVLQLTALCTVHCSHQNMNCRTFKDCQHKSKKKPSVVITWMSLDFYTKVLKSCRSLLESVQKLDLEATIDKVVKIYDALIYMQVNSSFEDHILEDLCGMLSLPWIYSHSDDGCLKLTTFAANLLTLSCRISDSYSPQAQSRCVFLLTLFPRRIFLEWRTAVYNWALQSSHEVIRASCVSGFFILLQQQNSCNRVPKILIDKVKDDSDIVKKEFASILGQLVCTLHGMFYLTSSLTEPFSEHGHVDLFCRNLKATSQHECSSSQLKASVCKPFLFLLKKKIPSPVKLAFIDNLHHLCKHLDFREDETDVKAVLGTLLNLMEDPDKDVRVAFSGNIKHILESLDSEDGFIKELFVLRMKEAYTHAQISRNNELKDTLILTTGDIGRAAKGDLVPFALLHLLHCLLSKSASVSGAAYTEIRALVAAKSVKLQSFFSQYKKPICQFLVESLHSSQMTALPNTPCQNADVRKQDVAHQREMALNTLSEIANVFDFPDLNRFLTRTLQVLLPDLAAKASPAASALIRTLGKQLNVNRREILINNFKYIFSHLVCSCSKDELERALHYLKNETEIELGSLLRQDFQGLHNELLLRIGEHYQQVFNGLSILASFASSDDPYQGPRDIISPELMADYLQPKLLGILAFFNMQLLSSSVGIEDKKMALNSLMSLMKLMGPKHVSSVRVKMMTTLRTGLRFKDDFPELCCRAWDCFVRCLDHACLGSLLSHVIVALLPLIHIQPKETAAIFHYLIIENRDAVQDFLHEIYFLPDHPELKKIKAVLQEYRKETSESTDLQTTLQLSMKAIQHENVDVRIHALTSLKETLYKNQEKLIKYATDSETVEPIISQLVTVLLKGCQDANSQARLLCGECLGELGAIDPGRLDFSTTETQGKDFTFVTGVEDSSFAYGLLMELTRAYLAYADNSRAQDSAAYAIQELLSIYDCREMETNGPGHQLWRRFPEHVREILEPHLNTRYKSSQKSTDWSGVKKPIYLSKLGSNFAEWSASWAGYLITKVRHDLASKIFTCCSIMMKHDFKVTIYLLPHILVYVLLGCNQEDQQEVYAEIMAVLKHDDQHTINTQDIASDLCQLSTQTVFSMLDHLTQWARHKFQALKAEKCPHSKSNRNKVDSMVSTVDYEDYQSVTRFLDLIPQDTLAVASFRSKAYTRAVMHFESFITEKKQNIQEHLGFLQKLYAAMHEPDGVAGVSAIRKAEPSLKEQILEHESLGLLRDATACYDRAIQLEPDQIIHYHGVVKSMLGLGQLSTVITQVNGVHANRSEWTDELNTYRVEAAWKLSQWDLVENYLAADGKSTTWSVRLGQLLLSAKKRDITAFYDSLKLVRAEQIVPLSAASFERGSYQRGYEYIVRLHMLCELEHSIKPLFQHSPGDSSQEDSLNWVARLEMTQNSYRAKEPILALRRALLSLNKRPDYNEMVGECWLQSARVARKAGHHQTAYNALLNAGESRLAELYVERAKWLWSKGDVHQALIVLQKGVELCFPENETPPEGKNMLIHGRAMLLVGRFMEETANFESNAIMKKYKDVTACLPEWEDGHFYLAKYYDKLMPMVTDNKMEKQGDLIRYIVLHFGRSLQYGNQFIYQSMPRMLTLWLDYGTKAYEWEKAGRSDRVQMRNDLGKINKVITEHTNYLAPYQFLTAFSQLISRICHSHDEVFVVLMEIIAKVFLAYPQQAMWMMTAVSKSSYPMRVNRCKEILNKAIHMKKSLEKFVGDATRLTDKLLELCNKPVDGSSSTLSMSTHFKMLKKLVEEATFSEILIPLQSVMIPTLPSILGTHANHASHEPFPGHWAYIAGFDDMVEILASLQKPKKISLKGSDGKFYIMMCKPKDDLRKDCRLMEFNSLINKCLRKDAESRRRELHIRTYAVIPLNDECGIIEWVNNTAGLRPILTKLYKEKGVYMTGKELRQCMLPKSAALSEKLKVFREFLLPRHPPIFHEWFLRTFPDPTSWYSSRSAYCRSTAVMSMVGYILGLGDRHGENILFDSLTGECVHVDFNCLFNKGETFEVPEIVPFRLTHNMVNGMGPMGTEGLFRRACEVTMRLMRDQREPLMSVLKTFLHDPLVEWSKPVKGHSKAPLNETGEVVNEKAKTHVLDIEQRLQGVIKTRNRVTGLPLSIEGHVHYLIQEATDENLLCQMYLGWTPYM

## C[C@H]1COCCN1c1nc(-c2cnc(N)cc2F)cc(C2(S(C)(=O)=O)CC2)n1
[1]
  IC50: 11 nM
Mus musculus
  Activity: Non-Toxic
[2]
  bioavailability: 94.6%
[3]
  IC50: 15 nM
[4]
  inhibition: Active
[5]
  IC50: 196 nM
MCF7
  IC50: 11 nM
[6]
  Papp B→A at 1.5 h: > 10 ×10⁻⁶ cm/s
